An excerpt weighted towards active compounds, which were near 2.3% of everything screened.
GPR7 antagonist: antagonists of human GPR7 (neuropeptides B/W receptor 1). P48145. GPR7-expressing cells, fluorescence antagonist assay. inhibition, % at 4.4 µM. hit rate 1.1% among 290,000. AID 1861; in the data active = inhibition above about 16%, passing the limit was not always enough;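 also: cells stimulated with the agonist NPW; 0% = agonist with vehicle and 100% = vehicle without agonist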
p-CIP stab down: compounds decreasing mouse p/CIP protein stability; Q05BA5; F442A p/CIP-EGFP cells, EGFP fluorescence, 16 h; decrease of EGFP signal, % at 10 µM; hit rate 0.01% among 290,000;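 active = EGFP signal decrease of at least 30% at 10 µM or well 3 SD below plate mean, unless failing retest; inactive = the rest, including hits failing retest or dose response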
CHT allo act: human CHT allosteric activation | Q9GZV3 | CHT-expressing cells, membrane potential dye, choline EC20; hits give high values; LV-AA mutant CHT in HEK293 cells | B-score at 10 µM | hit rate 0.49% among 310,000;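 active = initial fluorescence not abnormally high and integrated response B-score, plate-corrected, over 3 SD above library mean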
T cell HTS: T cell immune modulators affecting CD8 T cell-vesicle binding; 2C CD8+ T cell-vesicle binding, flow cytometry; hits give low values; response (vesicle binding), % at 7 µM; hit rate 0.068% among 330,000; AID 2052;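 active = response, share of CD8 T cells binding vesicles, and their 90th percentile fluorescence all below set limits, cut at about 80% in these data, passing the limit was not always enough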;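 also: values below 100% mean blocked vesicle binding to the CD8+ T cells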
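Material: murine 2C transgenic CD8+ T lymphocytes / Also added: QL9-peptide-loaded Drosophila micro-vesicles bearing Ld, ICAM-1 and B7-1 / Schedule: binding step 1.5 h, 37 °C, antibody labelling 20 min, ice / Signal: flow cytometry, PE anti-B7-1 (FL2) versus Alexa647 anti-CD8 (FL8), PFA-fixed / Evaluation: percent CD8+ FL2 mean versus row control / Benchmarks: naked versus QL9-loaded vesicles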
Pemphigus Ab inh: human desmoglein-3 autoantibody binding inhibition; P32926; DSG3-coupled beads, scFv-anti-DSG3-GFP binding, flow cytometry; hits give low values; binding (percent of control), % at 10 µM; hit rate 0.48% among 310,000;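 active = binding more than 3 SD below its plate's average and above zero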;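 also: hits lower antibody fragment binding to DSG3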
Target sequence (P32926 whole entry, looked up, the tested form may be a part): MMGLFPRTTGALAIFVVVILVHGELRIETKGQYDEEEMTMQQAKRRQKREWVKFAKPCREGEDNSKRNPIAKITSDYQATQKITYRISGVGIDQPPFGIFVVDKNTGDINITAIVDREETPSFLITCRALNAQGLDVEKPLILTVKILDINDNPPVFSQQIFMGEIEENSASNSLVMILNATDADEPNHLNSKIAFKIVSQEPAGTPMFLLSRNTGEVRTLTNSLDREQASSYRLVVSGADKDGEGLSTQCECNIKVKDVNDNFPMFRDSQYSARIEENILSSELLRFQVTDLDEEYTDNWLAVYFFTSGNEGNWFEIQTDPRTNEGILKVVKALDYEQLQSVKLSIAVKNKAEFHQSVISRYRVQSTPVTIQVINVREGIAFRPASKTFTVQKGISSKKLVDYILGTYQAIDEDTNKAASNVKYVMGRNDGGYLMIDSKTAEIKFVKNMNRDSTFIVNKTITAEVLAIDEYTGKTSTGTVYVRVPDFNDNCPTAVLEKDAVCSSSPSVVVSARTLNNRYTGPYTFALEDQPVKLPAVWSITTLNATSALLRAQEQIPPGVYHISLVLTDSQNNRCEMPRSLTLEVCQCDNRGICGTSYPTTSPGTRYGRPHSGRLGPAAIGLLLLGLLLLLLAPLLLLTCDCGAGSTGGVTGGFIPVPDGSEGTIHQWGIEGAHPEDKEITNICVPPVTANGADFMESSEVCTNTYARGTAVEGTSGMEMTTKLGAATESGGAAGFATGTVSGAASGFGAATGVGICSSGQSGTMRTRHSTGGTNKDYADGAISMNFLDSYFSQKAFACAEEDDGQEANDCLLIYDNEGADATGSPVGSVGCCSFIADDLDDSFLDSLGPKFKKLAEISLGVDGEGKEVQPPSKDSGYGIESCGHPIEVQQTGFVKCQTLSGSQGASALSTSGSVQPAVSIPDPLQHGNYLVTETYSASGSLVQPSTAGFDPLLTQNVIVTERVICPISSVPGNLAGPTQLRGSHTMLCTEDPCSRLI
CHT inh: human CHT choline transport inhibition; Q9GZV3; CHT-expressing cells, membrane potential dye, choline response; hits give low values; B-score at 10 µM; hit rate 0.86% among 310,000; AID 488975;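 active = B-score over 3 SD under the library average, and starting fluorescence ratio not unusually high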;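 also: choline stimulus applied at its EC90 after an EC20 pre-addition; B-score computed on integrated fluorescence ratio after choline addition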
The depositor's hits bear a star.

For Oc1ccc(Nc2ccnc3cc(Cl)ccc23)cc1 the results were GPR7 antagonist -3.4, p-CIP stab down 3.1, CHT allo act inactive, T cell HTS 119.2, Pemphigus Ab inh 91.2 and CHT inh inactive.
For COc1cccc(NC(=O)CCc2nnc3ccc(N4CCN(c5cccc(OC)c5)CC4)nn23)c1 the results were GPR7 antagonist -6.9, p-CIP stab down 3.5, CHT allo act inactive, T cell HTS 248.4, Pemphigus Ab inh 102.5 and CHT inh inactive.
`Cc1ccc(C2=NC(C(F)(F)F)(C(F)(F)F)c3c(n(-c4ccc(F)cc4)c(=O)[nH]c3=O)N2)cc1` gave GPR7 antagonist -2.4, p-CIP stab down -12.5, CHT allo act inactive, T cell HTS 109.2 and CHT inh inactive.
COCc1cc(C)n(CC(=O)Nc2ccccc2OC)c(=O)c1C#N was read as GPR7 antagonist 1.6, p-CIP stab down -7.3, CHT allo act inactive, T cell HTS 531.5 and CHT inh inactive.
`O=C(c1ccc(-c2ccc([N+](=O)[O-])cc2Cl)o1)N1CCOCC1` gave GPR7 antagonist 20.4*, p-CIP stab down -3.5, CHT allo act inactive, T cell HTS 148.1, Pemphigus Ab inh 108.2 and CHT inh inactive.
CN(C)C1=NC[C@H](Cc2ccccc2)N1CC1CCCC1 was read as CHT allo act inactive, T cell HTS 540.1, Pemphigus Ab inh 104.0 and CHT inh inactive.
O=C1N[C@H]2CC=C[C@H]2Nc2ccccc21 was read as Pemphigus Ab inh 67.6*.
Screening CCCc1[nH]n(-c2ccc([N+](=O)[O-])cc2)c(=O)c1C=NCCN1CCNCC1 returned GPR7 antagonist 10.7, p-CIP stab down 5.9, CHT allo act 6.78*, T cell HTS 677.3 and CHT inh inactive.
Screening O=C1CC(C(=O)Nc2ccc(Cl)cc2)n2ncnc2N1 (centres undefined) returned GPR7 antagonist -2.5, p-CIP stab down -10.8, CHT allo act inactive, T cell HTS 236.2, Pemphigus Ab inh -8.7* and CHT inh inactive.
Cc1nc(-c2ccc(S(=O)(=O)Nc3cccc(Cl)c3)cc2)co1 was read as GPR7 antagonist 4.3, p-CIP stab down -2.1, CHT allo act inactive, T cell HTS 326.1, Pemphigus Ab inh 59.2* and CHT inh inactive.
COc1ccccc1C(=O)n1nc(-c2ccco2)nc1SC was read as GPR7 antagonist -16.4, p-CIP stab down 17.2, CHT allo act inactive, T cell HTS 28.5*, Pemphigus Ab inh 107.1 and CHT inh inactive.
Screening COc1ccc(OC)c(-c2csc(NC(=O)Cn3[nH]c(=O)c4ccccc4c3=O)n2)c1 returned GPR7 antagonist 16.8*, p-CIP stab down -9.6, CHT allo act inactive, T cell HTS 409.5, Pemphigus Ab inh 92.8 and CHT inh inactive.
`O=C(NC(Cc1ccccc1)C(=O)N1CCN(c2ccccc2O)CC1)c1ccccc1` (centres undefined) gave Pemphigus Ab inh 93.4.
`CN1/C(=C/C=C/c2n(C)c3cc([N+](=O)[O-])c([N+](=O)[O-])cc3[n+]2C)C(C)(C)c2ccccc21` gave Pemphigus Ab inh 97.5.
For O=C1NC(=S)SC1=C1CCCCCC1 the results were GPR7 antagonist -9.4, p-CIP stab down -18.6, CHT allo act inactive, T cell HTS 395.8, Pemphigus Ab inh 97.5 and CHT inh -6.03*.
For O=C(CNC(=O)c1ccc(Cl)cc1)OC1CCOC1=O (centres undefined) the results were GPR7 antagonist 1.1, p-CIP stab down 3.2, CHT allo act inactive, T cell HTS 145.0, Pemphigus Ab inh 95.8 and CHT inh inactive.
Cc1ccc(C(C)C)c(OCC(=O)Nc2ccc(N3CCN(S(C)(=O)=O)CC3)cc2)c1 was read as GPR7 antagonist -7.5, p-CIP stab down -7.6, CHT allo act inactive, T cell HTS 157.5, Pemphigus Ab inh 52.5* and CHT inh inactive.
`CC(C)c1ccccc1NC(=O)COC(=O)c1c2c(nc3ccccc13)CCN(Cc1ccccc1)C2` gave GPR7 antagonist 5.1, p-CIP stab down -19.4, CHT allo act inactive, T cell HTS inactive, Pemphigus Ab inh 91.2 and CHT inh inactive.
Screening CC(C)CN(C(=O)c1ccc(N2CCCC2=O)cc1)c1c(N)n(Cc2ccccc2)c(=O)[nH]c1=O returned T cell HTS 569.3 and Pemphigus Ab inh 100.1.
`Cc1ccc(CCNC(=O)CCS(=O)(=O)c2ccc3nc(C)sc3c2)cc1` gave GPR7 antagonist 5.3, p-CIP stab down 1.2, CHT allo act inactive, T cell HTS 92.6, Pemphigus Ab inh -10.9* and CHT inh inactive.
`C/C(=N\NC(=O)CSc1nc(C)cc(C)n1)c1cccc([N+](=O)[O-])c1` gave GPR7 antagonist -7.5, p-CIP stab down -14.1, CHT allo act inactive, T cell HTS 235.0, Pemphigus Ab inh 65.7* and CHT inh inactive.
Screening CC(C)(C)SCCNC(=O)CN(c1ccccc1)S(=O)(=O)c1ccc(F)cc1 returned GPR7 antagonist -8.9, p-CIP stab down -3.1, CHT allo act inactive, T cell HTS 180.2, Pemphigus Ab inh 5.2* and CHT inh inactive.
c1ccc(N2CCN(c3nc(NCc4ccco4)c4ccccc4n3)CC2)cc1 was read as GPR7 antagonist 5.3, p-CIP stab down -10.2, CHT allo act inactive, T cell HTS 220.6, Pemphigus Ab inh 122.3 and CHT inh inactive.
`CC(=O)c1ccc(OCC(=O)NC(=O)NC2CCCC2)cc1` gave Pemphigus Ab inh 100.3.
Cn1c(=O)[nH]c(N)c(Br)c1=O was read as Pemphigus Ab inh 89.8.
Screening Cc1ccc(S(=O)(=O)N2CCCC2C(=O)N2CCCCCC2)cc1 (centres undefined) returned GPR7 antagonist -1.5, p-CIP stab down -9.8, CHT allo act inactive, T cell HTS inactive, Pemphigus Ab inh 109.1 and CHT inh inactive.
For COc1ccc(N2CCN(S(=O)(=O)CCNC(=O)c3cc(=O)c4ccccc4o3)CC2)cc1 the results were GPR7 antagonist 2.0, p-CIP stab down -4.1, CHT allo act inactive, T cell HTS 217.7, Pemphigus Ab inh -12.3* and CHT inh inactive.
For CCOC(=O)c1c(CN2CCCCC2)n(C)c2cc(Br)c(O)c(CN(C)C)c12 the results were GPR7 antagonist -4.4, p-CIP stab down -17.7, CHT allo act 10.6*, T cell HTS 211.6, Pemphigus Ab inh 97.6 and CHT inh inactive.
Screening CC1CCCCN1CCCNC(=O)C1CCCN(c2ncnc3c2nc2n3CCCCC2)C1 (centres undefined) returned GPR7 antagonist -4.4, p-CIP stab down 10.7, CHT allo act inactive, T cell HTS 236.0, Pemphigus Ab inh 103.5 and CHT inh inactive.
For COc1cccc(=O)c2c(C)oc(C)c12 the results were GPR7 antagonist 19.4*, p-CIP stab down -0.3, CHT allo act inactive, T cell HTS 303.6, Pemphigus Ab inh 96.0 and CHT inh inactive.
`C[C@@H]1CN([C@H](C)CO)C(=O)CCCn2nncc2CO[C@H]1CN(C)Cc1ccc(O)cc1` gave Pemphigus Ab inh 31.1*.
`CC(C)(C)C(=O)Nc1sc(-c2ccccc2)cc1C(=O)O` gave GPR7 antagonist -3.1, p-CIP stab down -1.0, CHT allo act inactive, T cell HTS 193.8, Pemphigus Ab inh 100.2 and CHT inh inactive.
